Laboratory results published in ChEMBL document CHEMBL4825747, “A Retrospective Look at the Impact of Binding Site Environment on the Optimization of TRPA1 Antagonists” (ACS Med Chem Lett, 2021).
In brackets after ≈: the same amount, converted by molar mass.

Key:
[1] = target: Transient receptor potential cation channel subfamily A member 1 (Homo sapiens, UniProt O75762); experiment: Antagonist activity at human TRPA1 expressed in CHO cells measured by calcium based FLIPR assay; assay type: cell-based
[2] = target: Transient receptor potential cation channel subfamily A member 1 (Rattus norvegicus, UniProt Q6RI86); experiment: Antagonist activity at rat TRPA1
Outline: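 In vitro potency read in a CHO cell line-based fluorometric imaging plate reader (FLIPR) Ca2+ assay against the rat TRPA1 channel.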

[3] = target: Transient receptor potential cation channel subfamily A member 1 (Rattus norvegicus) (UniProt Q6RI86); experiment: In vivo antagonist activity at TRPA1 in AITC-induced rat pain model assessed as reduction in pain behaviour when administered orally; assay type: functional, organism-based
[4] = Lipophilicity, log D of the compound at pH 7.4; assay type: physicochemical; conditions: buffer
[5] = Kinetic solubility of the compound; assay type: physicochemical; conditions: for solubility kinetic: read-out: Kinetic_solubility
[6] = Unbound clearance in rat at 1 mg/kg; assay type: ADME, organism-based; conditions: in vivo
[7] = Unbound volume of distribution at steady state in rat at 1 mg/kg; assay type: ADME, organism-based; conditions: in vivo
[8] = Protein binding in rat plasma incubated for 4 hrs; assay type: ADME, cell-free; conditions: read-out: PPB (converted)
Outline: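 Rat plasma protein binding was determined after 4 h compound incubation rather than the standard 24 h, because of compound instability in rat plasma.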

[9] = Ratio of fEC50 for in vivo antagonist activity at TRPA1 in AITC-induced rat pain model assessed as reduction in pain behaviour when administered orally to IC50 for antagonist activity at rat TRPA1; assay type: organism-based; conditions: po
Outline: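 The in vivo value comes from the oral-dose rat AITC paw-injection model at Tmax, scoring flinching and licking against measured exposures across animals. The in vitro comparator is rat TRPA1 antagonism in a CHO cell-based FLIPR Ca2+ assay.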

[10] = Plasma clearance in rat at 1 mg/kg; assay type: ADME, organism-based
[11] = Volume of distribution at steady state in rat at 1 mg/kg; assay type: ADME, organism-based; conditions: in vivo, read-out: Vdss
[12] = Half life in rat at 1 mg/kg; assay type: ADME, organism-based; conditions: in vivo
[13] = Permeability across apical to basolateral membrane in MDCK cells; assay type: ADME, cell-based, Canis lupus familiaris; conditions: dog, read-out: permeability
[14] = Plasma clearance in rat at 0.5 mg/kg; assay type: ADME, organism-based
[15] = Unbound clearance in rat at 0.5 mg/kg; assay type: ADME, organism-based; conditions: in vivo
[16] = Volume of distribution at steady state in rat at 0.5 mg/kg; assay type: ADME, organism-based; conditions: in vivo, read-out: Vdss
[17] = Unbound volume of distribution at steady state in rat at 0.5 mg/kg; assay type: ADME, organism-based; conditions: in vivo
[18] = Half life in rat at 0.5 mg/kg; assay type: ADME, organism-based; conditions: in vivo

Sequence of Transient receptor potential cation channel subfamily A member 1 (Homo sapiens, UniProt O75762) (O75762 whole entry): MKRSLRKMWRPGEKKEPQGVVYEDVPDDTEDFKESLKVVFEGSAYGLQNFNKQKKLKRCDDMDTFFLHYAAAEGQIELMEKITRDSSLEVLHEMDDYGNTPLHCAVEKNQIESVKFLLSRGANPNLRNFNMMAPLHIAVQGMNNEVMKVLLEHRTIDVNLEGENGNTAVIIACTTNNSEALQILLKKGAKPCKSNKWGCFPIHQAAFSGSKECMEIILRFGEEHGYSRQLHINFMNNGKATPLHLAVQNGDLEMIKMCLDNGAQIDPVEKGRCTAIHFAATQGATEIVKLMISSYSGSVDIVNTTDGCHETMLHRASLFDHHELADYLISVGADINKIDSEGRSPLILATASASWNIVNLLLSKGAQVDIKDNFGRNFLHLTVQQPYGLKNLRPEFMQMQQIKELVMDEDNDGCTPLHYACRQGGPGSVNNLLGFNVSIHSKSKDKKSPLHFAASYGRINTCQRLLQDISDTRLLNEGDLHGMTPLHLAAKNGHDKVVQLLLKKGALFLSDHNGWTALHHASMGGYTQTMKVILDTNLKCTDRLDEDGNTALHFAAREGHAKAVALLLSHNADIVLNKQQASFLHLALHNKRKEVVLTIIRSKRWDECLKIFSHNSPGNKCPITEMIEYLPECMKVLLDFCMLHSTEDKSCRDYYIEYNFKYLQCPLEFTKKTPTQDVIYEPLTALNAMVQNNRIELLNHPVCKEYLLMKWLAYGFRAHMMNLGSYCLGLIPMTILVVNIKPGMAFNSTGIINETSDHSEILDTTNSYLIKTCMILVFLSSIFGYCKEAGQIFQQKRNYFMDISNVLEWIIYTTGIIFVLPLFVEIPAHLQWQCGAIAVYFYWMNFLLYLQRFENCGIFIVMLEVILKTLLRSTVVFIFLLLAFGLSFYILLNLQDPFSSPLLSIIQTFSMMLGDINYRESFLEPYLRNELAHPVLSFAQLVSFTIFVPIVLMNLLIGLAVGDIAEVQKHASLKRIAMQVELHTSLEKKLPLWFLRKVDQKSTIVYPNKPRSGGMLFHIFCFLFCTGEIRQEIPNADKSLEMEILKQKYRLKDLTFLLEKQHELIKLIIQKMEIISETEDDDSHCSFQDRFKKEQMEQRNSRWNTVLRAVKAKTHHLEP
Sequence of Transient receptor potential cation channel subfamily A member 1 (Rattus norvegicus) (Q6RI86 whole entry): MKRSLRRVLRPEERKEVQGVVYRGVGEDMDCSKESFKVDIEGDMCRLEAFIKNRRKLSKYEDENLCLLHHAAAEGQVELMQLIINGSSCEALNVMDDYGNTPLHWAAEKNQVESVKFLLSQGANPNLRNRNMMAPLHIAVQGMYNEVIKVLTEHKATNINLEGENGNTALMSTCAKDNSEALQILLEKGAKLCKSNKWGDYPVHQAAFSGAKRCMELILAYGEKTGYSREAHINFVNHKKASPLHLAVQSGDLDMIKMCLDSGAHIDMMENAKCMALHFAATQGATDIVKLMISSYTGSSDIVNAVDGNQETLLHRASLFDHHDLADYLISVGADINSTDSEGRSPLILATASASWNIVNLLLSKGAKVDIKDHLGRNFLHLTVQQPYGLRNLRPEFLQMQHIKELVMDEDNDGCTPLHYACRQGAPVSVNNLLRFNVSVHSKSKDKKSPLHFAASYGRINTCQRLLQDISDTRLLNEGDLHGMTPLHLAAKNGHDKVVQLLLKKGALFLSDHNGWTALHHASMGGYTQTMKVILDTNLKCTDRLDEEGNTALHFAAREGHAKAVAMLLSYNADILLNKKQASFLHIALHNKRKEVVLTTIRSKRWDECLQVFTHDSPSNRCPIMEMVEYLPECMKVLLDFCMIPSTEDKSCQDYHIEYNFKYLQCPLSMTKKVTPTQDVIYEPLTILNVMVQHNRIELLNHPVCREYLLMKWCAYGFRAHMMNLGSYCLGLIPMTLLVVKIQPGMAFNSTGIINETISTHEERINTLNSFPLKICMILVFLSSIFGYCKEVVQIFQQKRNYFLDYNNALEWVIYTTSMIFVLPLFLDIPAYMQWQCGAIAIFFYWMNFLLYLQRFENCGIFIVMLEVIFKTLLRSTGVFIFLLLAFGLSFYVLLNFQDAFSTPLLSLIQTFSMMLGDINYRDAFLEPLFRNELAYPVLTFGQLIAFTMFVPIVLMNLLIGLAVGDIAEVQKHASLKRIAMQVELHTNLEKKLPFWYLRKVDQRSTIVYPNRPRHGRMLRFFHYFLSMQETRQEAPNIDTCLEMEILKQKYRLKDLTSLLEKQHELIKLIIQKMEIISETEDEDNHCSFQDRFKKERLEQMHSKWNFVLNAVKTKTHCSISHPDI
Sequence of Transient receptor potential cation channel subfamily A member 1 (Rattus norvegicus, UniProt Q6RI86) (Q6RI86 whole entry): as above

IC50 [1] | IC50 [2] | fEC50 [3] | logD [4] | Kinetic_solubility [5] | CL free [6] | fVdss [7] | fraction unbound at 4 h [8] | Ratio [9] | clearance [10] | Vd [11] | half-life [12] | Papp A→B [13] | solubility kinetic [5] | clearance [14] | CL free [15] | Vd [16] | fVdss [17] | half-life [18] | SMILES
8.4 nM | – | 60 nM | – | – | 157 mL/min/kg | 93 L/kg | 0.028 | 1.7 | – | 2.6 L/kg | – | – | < 1 µM | – | – | – | – | – | C[C@H]1[C@H](F)C[C@@H](C(=O)NCc2cc(-c3cnc(C(F)(F)F)nc3)ncc2F)N1S(=O)(=O)c1ccc(F)cc1
– | 1600 nM | – | – | – | – | – | 0.052 | – | – | – | – | – | – | 10 mL/min/kg | 192 mL/min/kg | 2.2 L/kg | 42 L/kg | 2.6 h | C[C@H]1[C@H](F)C[C@@H](C(=O)NCc2cc(-c3ccc(C(F)(F)F)nc3)ncn2)N1S(=O)(=O)c1ccc(F)cc1
– | 7.4 nM | 53 nM | 1.8 | – | 89 mL/min/kg | 11 L/kg | 0.192 | – | – | – | – | – | 120 µM (≈ 49.5 µg/mL) | – | – | – | – | – | Cn1cnc2ncn(Cc3nc([C@@H]4CO[C@@H](c5ccc(Cl)cc5)C4)no3)c(=O)c21
– | 390 nM | – | – | – | – | – | 0.075 | – | – | – | – | 16.5 ×10⁻⁶ cm/s | 98 µM (≈ 53.2 µg/mL) | 6.4 mL/min/kg | 85 mL/min/kg | 1.1 L/kg | 15 L/kg | 2 h | C[C@H]1[C@H](F)C[C@@H](C(=O)NCc2cc(-c3cnc(C(F)(F)F)nc3)ncn2)N1S(=O)(=O)c1ccc(F)cc1
– | 14 nM | 49 nM | 2.4 | – | 123 mL/min/kg | 28 L/kg | 0.081 | – | 10 mL/min/kg | 2.3 L/kg | 2.7 h | 6.4 ×10⁻⁶ cm/s | 15 µM (≈ 6.19 µg/mL) | – | – | – | – | – | Cn1cnc2ncn(Cc3nn([C@H]4C[C@H](c5ccc(Cl)cc5)C4)c(=O)o3)c(=O)c21

Second part, the compound before the results:

SMILES | IC50 [1] | IC50 [2] | fEC50 [3] | logD [4] | Kinetic_solubility [5] | CL free [6] | fVdss [7] | fraction unbound at 4 h [8] | Ratio [9] | clearance [10] | Vd [11] | half-life [12] | Papp A→B [13] | solubility kinetic [5] | clearance [14] | CL free [15] | Vd [16] | fVdss [17] | half-life [18]
Cn1cnc2ncn(Cc3nc([C@H]4[C@@H]5CN(c6cccc(Cl)c6)C[C@@H]54)no3)c(=O)c21 | 2.9 nM | 7.9 nM | 7.9 nM | 2.9 | 2 µM | 214 mL/min/kg | 110 L/kg | 0.021 | 1 | – | – | – | – | – | – | – | – | – | –
C[C@H]1[C@H](F)C[C@@H](C(=O)NCc2cc(-c3cnc(C(F)(F)F)nc3)ncc2C(F)(F)F)N1S(=O)(=O)c1ccc(F)cc1 | 1.6 nM | 10 nM | 3.7 nM | – | 7 µM | 642 mL/min/kg | 467 L/kg | 0.012 | 0.37 | 7.7 mL/min/kg | 5.6 L/kg | 9.8 h | 27.5 ×10⁻⁶ cm/s | – | – | – | – | – | –
Cn1cnc2ncn(Cc3nn(C[C@H](F)c4ccc(Cl)cc4)c(=O)o3)c(=O)c21 | 20 nM | 18 nM | 390 nM | 1.2 | – | 45 mL/min/kg | 3.4 L/kg | 0.381 | 22 | – | – | 1.5 h | – | – | – | – | – | – | –
